{"source": "paper PMC6407737", "about": "(Targeted Oncology, 2019)", "key": {"advanced solid tumors": {"test_system": "advanced solid tumors", "details": "mixed populations of patients with advanced solid tumors; cited from earlier work"}, "[1]": {"details": "at lesser frequency than BI 853520; cited from earlier work"}, "[2]": {"details": "rats; cited from earlier work"}, "[3]": {"test_system": "advanced or metastatic solid tumors", "assay": "Investigator-assessed anti-tumor activity, RECIST version 1.1", "format": "in vivo, human", "procedure,_shortened": "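Open-label phase I study in Japanese and Taiwanese patients (ECOG 0–1) given oral drug once daily, continuously, in 28-day cycles at 50, 100 or 200 mg. CT/MRI at screening, at end of cycle 2, then every two cycles until treatment ended. Objective response was CR or PR; disease control was CR, PR or SD. Evaluable patients had baseline plus ≥1 post-baseline assessment. Analysis was descriptive on patients receiving ≥1 dose.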"}, "MiaPaCa2 xenograft": {"test_system": "MiaPaCa2 xenograft", "details": "QD; cited from earlier work"}, "[4]": {"details": "dogs; cited from earlier work"}, "[5]": {"assay": "Phase I dose-finding study: safety, DLT and MTD", "format": "in vivo, human", "procedure,_shortened": "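Open-label 3 + 3 dose escalation in cohorts of three to six patients. Oral dosing was once daily, continuous, in 28-day cycles, starting at 50 mg, with 100 and 200 mg planned. DLT was assessed during cycle 1. MTD was the highest level with DLT in none or one of six patients, followed by an expansion cohort at that dose. AEs were graded by CTCAE v4.03 in all patients receiving ≥1 dose.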"}, "[6]": {"details": "liquid dispersion vs. tablet; with/without a high-calorie meal; cited from earlier work"}, "[7]": {"test_system": "advanced or metastatic non-hematologic malignancies", "details": "FIH study; cited from earlier work"}, "[8]": {"details": "cited from earlier work"}, "[9]": {"assay": "Plasma and urine pharmacokinetics in cycle 1", "format": "in vivo, human"}, "[10]": {"details": "200 mg QD, N = 10, geometric mean"}}, "note": "“Also recorded” adds a separate entry of the source. Read-outs that look alike come from different tables or passages of the source. Marks after values point to notes of the source that are not given here.", "data": [{"smiles": "CNC(=O)c1ccc(Nc2ncc(C(F)(F)F)c(NCc3nccnc3N(C)S(C)(=O)=O)n2)cc1", "note": "[VS-6063]", "values": [{"measurement": "anti-tumor activity in phase I", "setting": "advanced solid tumors", "result": "evidence of disease stabilization"}]}, {"smiles": "CONC(=O)c1ccccc1Nc1cc(Nc2cc(C)nn2C(C)C)ncc1Cl", "note": "[GSK2256098]", "values": [{"measurement": "anti-tumor activity in phase I", "setting": "advanced solid tumors", "result": "evidence of disease stabilization"}, {"measurement": "proteinuria", "setting": "[1]", "result": "Proteinuria has been reported"}]}, {"smiles": "COc1cc(C(=O)NC2CCN(C)CC2)c(F)cc1Nc1ncc(C(F)(F)F)c(Oc2cccc3c2C(=O)N(C)C3)n1", "note": "[BI 853520]", "values": [{"measurement": "principal toxicological target organs", "setting": "[2]", "result": "gastrointestinal tract and liver"}, {"measurement": "confirmed objective response rate", "setting": "[3]; 21 treated patients", "result": 5, "unit": "%"}, {"measurement": "disease control rate", "setting": "[3]; 21 treated patients", "result": 29, "unit": "%"}, {"measurement": "patients with progressive disease", "setting": "[3]; 21 treated patients", "result": 57, "unit": "%"}, {"measurement": "Best confirmed response: Complete response", "setting": "[3]; N = 21", "result": "0 N (%)"}, {"measurement": "Best confirmed response: Progressive disease", "setting": "[3]; N = 21", "result": "12 (57) N (%)"}, {"measurement": "Best confirmed response: Stable disease", "setting": "[3]; N = 21", "result": "5 (24)^d N (%)"}, {"measurement": "Best confirmed response: Objective response", "setting": "[3]; N = 21, complete response or partial response", "result": "1 (5) N (%)"}, {"measurement": "Best confirmed response: Disease control", "setting": "[3]; N = 21, complete response, partial response, or stable disease", "result": "6 (29) N (%)"}, {"measurement": "Best confirmed response: Partial response", "setting": "[3]; N = 21, patient with gastric cancer (100 mg cohort)", "result": "1 (5)^c N (%)"}, {"measurement": "median duration of disease control", "setting": "[3]; six patients with confirmed disease control", "result": 3.7, "unit": "months"}, {"measurement": "active dose", "setting": "MiaPaCa2 xenograft", "result": 12.5, "unit": "mg/kg"}, {"measurement": "principal toxicological target organs", "setting": "[4]", "result": "gastrointestinal tract and liver"}, {"measurement": "evaluable patients treated at the MTD who experienced DLT", "setting": "[5]; 200 mg QD", "result": "two of 15"}, {"measurement": "drug-related serious AEs", "setting": "[5]; 21 treated patients", "result": "None of the SAEs was considered drug-related"}, {"measurement": "patients who discontinued treatment due to AEs", "setting": "[5]; 21 treated patients", "result": 19, "unit": "%"}, {"measurement": "patients with drug-related adverse events", "setting": "[5]; 21 treated patients", "result": 90, "unit": "%"}, {"measurement": "patients with drug-related diarrhea", "setting": "[5]; 21 treated patients", "result": 38, "unit": "%"}, {"measurement": "patients with drug-related nausea", "setting": "[5]; 21 treated patients", "result": 29, "unit": "%"}, {"measurement": "patients with drug-related proteinuria", "setting": "[5]; 21 treated patients", "result": 48, "unit": "%"}, {"measurement": "patients with drug-related vomiting", "setting": "[5]; 21 treated patients", "result": 19, "unit": "%"}, {"measurement": "patients with serious AEs (SAEs)", "setting": "[5]; 21 treated patients", "result": 24, "unit": "%"}, {"measurement": "dose-limiting toxicities during cycle 1", "setting": "[5]; 50, 100, or 200 mg cohorts", "result": "no dose-limiting toxicities were observed; also recorded: no DLTs were observed"}, {"measurement": "Any drug-related AE", "setting": "[5]; N = 21, all dose cohorts", "result": "19 (90) N (%)"}, {"measurement": "Drug-related AE: AST increased", "setting": "[5]; N = 21, all dose cohorts", "result": "1 (5) N (%)"}, {"measurement": "Drug-related AE: Abdominal pain upper", "setting": "[5]; N = 21, all dose cohorts", "result": "1 (5) N (%)"}, {"measurement": "Drug-related AE: Anemia", "setting": "[5]; N = 21, all dose cohorts", "result": "1 (5) N (%)"}, {"measurement": "Drug-related AE: Back pain", "setting": "[5]; N = 21, all dose cohorts", "result": "1 (5) N (%)"}, {"measurement": "Drug-related AE: Blood bilirubin increased", "setting": "[5]; N = 21, all dose cohorts", "result": "1 (5) N (%)"}, {"measurement": "Drug-related AE: Blood creatinine increased", "setting": "[5]; N = 21, all dose cohorts", "result": "1 (5) N (%)"}, {"measurement": "Drug-related AE: Decreased appetite", "setting": "[5]; N = 21, all dose cohorts", "result": "2 (10) N (%)"}, {"measurement": "Drug-related AE: Dehydration", "setting": "[5]; N = 21, all dose cohorts", "result": "1 (5) N (%)"}, {"measurement": "Drug-related AE: Diarrhea", "setting": "[5]; N = 21, all dose cohorts", "result": "8 (38) N (%)"}, {"measurement": "Drug-related AE: Dupuytren’s contracture", "setting": "[5]; N = 21, all dose cohorts", "result": "2 (10) N (%)"}, {"measurement": "Drug-related AE: Erectile dysfunction", "setting": "[5]; N = 21, all dose cohorts", "result": "1 (5) N (%)"}, {"measurement": "Drug-related AE: Fatigue", "setting": "[5]; N = 21, all dose cohorts", "result": "1 (5) N (%)"}, {"measurement": "Drug-related AE: Inguinal hernia", "setting": "[5]; N = 21, all dose cohorts", "result": "1 (5) N (%)"}, {"measurement": "Drug-related AE: Nausea", "setting": "[5]; N = 21, all dose cohorts", "result": "6 (29) N (%)"}, {"measurement": "Drug-related AE: Proteinuria", "setting": "[5]; N = 21, all dose cohorts", "result": "10 (48) N (%)"}, {"measurement": "Drug-related AE: Rash, maculo-papular", "setting": "[5]; N = 21, all dose cohorts", "result": "2 (10) N (%)"}, {"measurement": "Drug-related AE: Vomiting", "setting": "[5]; N = 21, all dose cohorts", "result": "4 (19) N (%)"}, {"measurement": "maximum tolerated dose (MTD)", "setting": "[5]; QD continuous daily dosing, 28-day cycles, Japanese and Taiwanese patients", "result": 200, "unit": "mg"}, {"measurement": "DLTs reported overall during the study", "setting": "[5]; all treated patients, all cycles", "result": "three of 21"}, {"measurement": "impact of formulation and food on pharmacokinetics", "setting": "[6]", "result": "neither formulation (liquid dispersion vs. tablet) nor administration with/without a high-calorie meal have notable impact"}, {"measurement": "disease control rate", "setting": "[7]", "result": 27, "unit": "%"}, {"measurement": "median duration of disease control", "setting": "[7]", "result": 3.3, "unit": "months"}, {"measurement": "radiographic objective responses", "setting": "[7]", "result": "no radiographic objective responses were reported"}, {"measurement": "DLTs or DRAEs of grade ≥ 2", "setting": "[8]; 50 mg QD or 100 mg QD", "result": "neither 50 mg QD or 100 mg QD had resulted in dose-limiting toxicities"}, {"measurement": "maximum tolerated dose (MTD)", "setting": "[8]; QD continuous dosing, predominantly (92%) Caucasian population", "result": 200, "unit": "mg"}, {"measurement": "patients with grade 3 proteinuria", "setting": "[8]; dose expansion phase of the FIH study", "result": 21, "unit": "%"}, {"measurement": "cumulative fraction excreted in urine", "setting": "[9]; 200 mg QD cohort", "result": "less than 9%"}, {"measurement": "RA,AUC (accumulation ratio, AUC at steady state / single dose)", "setting": "[9]; [10]", "result": 2.15}, {"measurement": "RA,Cmax (accumulation ratio, Cmax at steady state / single dose)", "setting": "[9]; [10]", "result": 1.62}, {"measurement": "trough plasma concentrations", "setting": "[9]; cycle 1, repeated QD dosing", "result": "stable from day 8 to day 28"}, {"measurement": "AUC(0-inf)", "setting": "[9]; human, plasma, oral, 200 mg, AUC0−∞, single dose, 200 mg QD cohort, N = 15, geometric mean", "result": 26.3, "unit": "µM·h"}, {"measurement": "AUC", "setting": "[9]; human, plasma, oral, 200 mg, AUCτ,1, single dose, 200 mg QD cohort, N = 15, geometric mean", "result": 15.3, "unit": "µM·h"}, {"measurement": "Cmax", "setting": "[9]; human, plasma, oral, 200 mg, Cmax, single dose, 200 mg QD cohort, N = 15, geometric mean", "result": 1570, "unit": "nM"}, {"measurement": "Vd/F", "setting": "[9]; human, plasma, oral, 200 mg, Vz/F, single dose, 200 mg QD cohort, N = 15, geometric mean", "result": 391, "unit": "L"}, {"measurement": "Tmax", "setting": "[9]; human, plasma, oral, 200 mg, tmax, single dose, 200 mg QD cohort, N = 15, median", "result": 2, "unit": "h"}, {"measurement": "half-life", "setting": "[9]; human, plasma, oral, 200 mg, t½, single dose, 200 mg QD cohort, N = 15, geometric mean", "result": 20.9, "unit": "h"}, {"measurement": "tmax,ss", "setting": "[9]; multiple dose, steady state day 28, 200 mg QD, N = 10, median", "result": 2.94, "unit": "h"}, {"measurement": "CL/F,ss", "setting": "[9]; multiple dose, steady state, 200 mg QD, N = 10, geometric mean", "result": 155, "unit": "mL/min"}, {"measurement": "fe0−24,ss", "setting": "[9]; multiple dose, steady state, 200 mg QD, urine, N = 10, geometric mean", "result": 8.86, "unit": "%"}, {"measurement": "CL/F", "setting": "[9]; single dose, 200 mg QD cohort, N = 15, geometric mean", "result": 216, "unit": "mL/min"}, {"measurement": "fe0–24", "setting": "[9]; single dose, 200 mg QD cohort, urine, data for 13 patients, geometric mean", "result": "5.60^b %"}]}, {"smiles": "CN(c1ncccc1CNc1nc(Nc2ccc3c(c2)CC(=O)N3)ncc1C(F)(F)F)S(C)(=O)=O", "note": "[PF-00562271]", "values": [{"measurement": "anti-tumor activity in phase I", "setting": "advanced solid tumors", "result": "evidence of disease stabilization"}, {"measurement": "proteinuria", "setting": "[1]", "result": "Proteinuria has been reported"}]}]}
